# High-throughput results deposited in PubChem by several laboratories.
# Sampled rows, rich in hits. Any-hit rate of the full collection: about 9.4%.
# Lmaj promast: Leishmania major promastigote growth inhibition, primary screen. 200,000 compounds, 9% hits. inhibition, % at 10 µM. Leishmania major promastigotes, resazurin fluorescence viability; in the data active = inhibition above about 50%;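 note: promastigotes grown with compound for 44 hours at 28 °C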
# Mdm2-MdmX inh: inhibitors of human Mdm2-MdmX association, primary screen, cell-based, luminescence, split luciferase, SaOS-2, uHTS | Protein Mdm4 (Homo sapiens) + E3 ubiquitin-protein ligase Mdm2 (Homo sapiens), … | SaOS-2 split-luciferase Mdm2/MdmX complementation | inhibition, % at 8 µM | 330,000 compounds, 3% hits | AID 485346, 2010;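 active = inhibition of at least 50% at 8 µM in the primary screen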
# T cruzi inh: inhibitors of intracellular T. cruzi growth, primary screen, luminescence, NIH3T3 host cells; T. cruzi beta-gal in NIH3T3, 90 h; inhibition, % (test concentration not listed); 300,000 compounds, 1.4% hits;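 active = mean inhibition across valid replicates above about 55%, limit read from the data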;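 note: signal also drops with host cell toxicity which is not excluded here; higher percent means less beta-gal luminescence so fewer parasites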
#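 System: mouse NIH/3T3 fibroblasts infected with β-gal-expressing T. cruzi Tulahuen C4 / Input: NIH/3T3 cells, 5,000 per well / Buffer or medium: Low-serum DMEM with 2% FBS / Probe or stimulus: 5000 reporter trypomastigotes per well / Schedule: ≥90 h infection period, 3 h prior cell attachment / Measured by: GalScreen luminescence, 60 min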
# SKKanGAS inh: S. pyogenes SKKanGAS growth inhibitors in kanamycin, primary screen, streptokinase expression inhibitor project, SKKanGAS strain, BacTiter-Glo luminescence. AID 1662, 2009. inhibition, % at 7.5 µM. 300,000 compounds, 1.3% hits. 6 h;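 active = mean replicate score, as percent of positive control median, at least 50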;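 note: strain carries kanamycin resistance gene driven by streptokinase promoter and grows in 40 µg/ml kanamycin; loss of luminescence reflects streptokinase promoter inhibition or plain growth inhibition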
# Beta cell apopt: inhibitors of cytokine-induced beta cell apoptosis, primary screen, luminescence. INS-1E cytokine-induced death, ATP luminescence, 48 h; percent of positive-control rescue, neutral wells zero. 300,000 compounds, 0.8% hits. protection from apoptosis, % (test concentration not listed);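 active = Every replicate reaches about 75%, or at least half do and their mean reaches it too, limit read from the data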;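 note: higher means more ATP so stronger rescue from cytokine killing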
# CSC inhib: cancer stem cell viability inhibitors, primary screen, luminescence | cancer stem cell-like cells viability | inhibition, % at 7.5 µM | 300,000 compounds, 1.1% hits | AID 2717, 2010; in the data active = inhibition above about 75%; tested in HMLE shEcad cells
# A number is an active result; - = inactive; ? = inconclusive; . = not tested or not shown.
SMILES,Lmaj promast,Mdm2-MdmX inh,T cruzi inh,SKKanGAS inh,Beta cell apopt,CSC inhib
N=c1sccn1CC(=O)N1N=C(c2ccc(Cl)cc2)CC1c1ccco1 (stereo unspecified),63,-,-,-,-,-
COc1ccc([C@H]2/C=C\CN(S(=O)(=O)c3ccc4ccccc4c3)[C@@H](C)C(=O)N2Cc2ccc(F)cc2)cc1,.,-,59,-,-,-
CN(CC(=O)Nc1c(Cl)cccc1Cl)C(=O)c1cccc(-n2cccc2)c1,.,-,-,-,-,-
COc1cc(NC(=O)C2=C(N3CCOCC3)/C(=C\c3ccc(Cl)cc3Cl)CC2)cc(OC)c1OC,97,-,-,-,-,-
CC(=O)/C(=N/Nc1ccc(Br)cc1)N1CCCc2ccccc21,.,-,-,51.5,-,-
Clc1cccc(N/N=C(\Cc2nc3ccccc3[nH]2)c2ccccc2)c1,-,-,-,91,-,-
CCCN(CC(=O)Nc1ccccc1C)C(=O)c1ccc(=O)n(Cc2ccccc2)n1,.,-,-,-,-,-
COc1ccc(/C=C2\SC(=S)N(CC(=O)OCC(=O)Nc3cc(Cl)cc(Cl)c3)C2=O)cc1,.,-,-,-,-,-
Cc1nn(Cc2ccccc2)c(Cl)c1/C=C/C(=O)OCC(=O)NC(C)C(C)C (stereo unspecified),-,-,-,-,-,-
CC(=O)c1cccc(CN2CCN(CC=C(C)C)C(CCO)C2)c1 (stereo unspecified),.,-,-,-,.,.
CC1CCN(C(=O)Cn2c3ccccc3c3nc4n(c(=O)c32)CCCS4)CC1,.,-,-,-,-,-
CCc1ccc(NC(=S)N(Cc2cccc(Br)c2)CC2CCC(C(=O)O)CC2)cc1 (stereo unspecified),-,-,-,-,-,-
Cc1ccc(NC(=O)CN2C(=O)S/C(=C\c3cccn3-c3cccc(C(=O)O)c3)C2=O)c(C)c1,-,-,-,59,-,-
CCn1c2ccccc2c2cc(/C=N/O)ccc21,-,-,-,-,-,-
O=C(CCN1CCN(C/C=C/c2ccccc2)CC1)Nc1ccccc1,93,-,56,-,-,-
Cc1nc2ccccc2c(=O)n1-c1ccc(NS(=O)(=O)c2ccc(F)cc2)cc1,.,-,-,-,.,-
CCOC(=O)N1CCC(NS(=O)(=O)c2ccc3c(c2)OCC(=O)N3)CC1,-,-,-,-,-,-
COc1ccccc1C(=O)NCC(=O)N1CCN(C/C=C/c2ccccc2)CC1,.,-,.,.,-,-
COc1ccc([N+](=O)[O-])cc1NC(=O)CSCc1ccccc1C,-,-,-,-,-,-
O=C(CCCN1C(=O)/C(=C/c2ccccc2)SC1=S)N1CCOCC1,.,-,-,-,-,.
CCCOc1ccc(NC(=O)CC2C(=O)N(Cc3ccccc3)C(=S)N2Cc2cccs2)cc1 (stereo unspecified),65,-,-,-,-,-
COc1ccc(NCC(=O)Nc2ccccc2C#N)cc1Cl,86.5,-,-,-,-,-
CNS(=O)(=O)c1ccc2c3c(cccc13)C(=O)N2C,.,-,-,-,.,-
Cc1sc2ncnc(N3CCC(C(=O)NCC(=O)Nc4ccc(F)c(F)c4)CC3)c2c1C,.,-,-,53,-,-
CC(C)(C)c1ccc(C2(C)NC(=O)N(CC(=O)NCc3cccs3)C2=O)cc1 (stereo unspecified),69,-,-,-,-,-
SMILES,Lmaj promast,Mdm2-MdmX inh,T cruzi inh,SKKanGAS inh,Beta cell apopt,CSC inhib
Clc1ccc(-c2cc(C3CCNCC3)[nH]n2)cc1,61,-,-,-,-,-
CCOc1cc(C2NC(=O)CCC2[N+](=O)[O-])cc(Br)c1OCC (stereo unspecified),.,-,-,-,-,-
Cc1onc(-c2ccccc2Cl)c1C(=O)c1ccccc1,.,-,-,-,-,-
CCOc1ccc(Br)cc1CC(=O)O,-,-,-,-,.,-
CN1C(=O)CSc2ccc(NC(=O)N3CCN(c4ccccn4)CC3)cc21,-,-,-,-,-,-
CCOc1cc(CN2CCC(CO)(Cc3cccc(C(F)(F)F)c3)CC2)ccc1OC,85,-,-,-,-,-
COc1ccc(-c2ccncc2)cc1OC,.,-,-,-,-,-
C=CC[N@@+]12CC[C@]34c5ccccc5N5/C=C6\C7N(/C=C(\C53)[C@@H](C[C@@H]41)/C(=C/CO)C2)c1ccccc1[C@@]71CC[N@@+]2(CC=C)C/C(=C\CO)[C@@H]6C[C@@H]12 (stereo partly specified),.,-,.,.,-,-
O=C(NN=C(Cc1ccccc1)Cc1ccccc1)c1ccccc1F,64.2,-,-,-,-,-
COC(=O)C(Sc1nc(C)cc(C)c1C#N)c1ccccc1 (stereo unspecified),98,-,-,-,-,-
Cc1ccc(CN(C(=O)Cc2cccs2)C(C(=O)NC2CCCC2)c2ccncc2)cc1 (stereo unspecified),-,-,59,-,-,-
COc1ccc(NC(=O)CO/N=C/C(=O)Nc2ccccc2C)c([N+](=O)[O-])c1,.,-,.,.,-,-
Cc1cnc(C(=O)OC(C)C(=O)c2c(C)[nH]c3ccccc23)cn1 (stereo unspecified),.,-,-,-,-,-
COc1ccccc1CN(C)CC(=O)Nc1ccccc1-c1ccccc1,-,-,-,-,-,-
CC1=NN(c2ccccc2)C(=O)C1C=Nc1ccc(N(C)C)cc1 (stereo unspecified),.,-,-,-,-,86.5
Cc1nc2ccc(-c3nc4cc(N)ccc4o3)cc2[nH]1,53,-,-,-,-,-
CCOc1ccc(S(=O)(=O)N2CCC(C(=O)NCc3ccccn3)CC2)cc1C,.,-,-,-,-,-
COc1ccc(C(=O)NN=C(Cc2ccccc2)Cc2ccccc2)cc1OC,51.0,-,-,-,-,-
O=C1[C@H]2CCCC[C@H]2C(=O)N1CCCCN1CCN(c2nsc3ccccc23)CC1,.,-,-,-,.,?
O=[N+]([O-])c1ccc(/C=N\NS(=O)(=O)c2ccc(F)cc2)o1,.,-,-,-,-,-
COc1ccc(CNC(=O)C2CCN(C(=O)c3csc(Nc4ccc(C)cc4)n3)CC2)cc1,.,-,-,-,.,-
CCOC(=O)c1cnc2ccc(OC)cc2c1NCCc1ccc(OC)c(OC)c1,64,-,-,-,-,-
O=C(CNc1ccccc1)N/N=C/c1ccc([N+](=O)[O-])o1,100.0,-,63.8,-,-,-
COc1cc(C)nc(NCc2ccccc2)n1,-,-,-,-,-,-
O=C(CCl)NN=C(c1ccccc1)c1ccccc1,100.3,-,-,-,-,-
SMILES,Lmaj promast,Mdm2-MdmX inh,T cruzi inh,SKKanGAS inh,Beta cell apopt,CSC inhib
CC(C)CN1C(=O)C(=O)N(CC(=O)N(C)CC(=O)Nc2ccc(F)cc2)C1=O,.,-,.,.,-,-
CCC(C)C(NC(=O)c1ccccc1NC(=O)c1ccccc1)C(=O)N1CCOCC1 (stereo unspecified),53,-,-,-,-,-
Cc1nn(C)c(C)c1C1C(C#N)=C(N)OC2=C1C(=O)CC(C)(C)C2 (stereo unspecified),-,-,-,-,-,-
COC(=O)COc1ccc(-n2cnnn2)cc1,-,-,-,-,-,-
CCC(C(=O)OCC(=O)Nc1ccc(SC(F)F)cc1)c1ccccc1 (stereo unspecified),-,.,58.5,-,.,.
O=c1[nH]c(-c2ccc(Cl)cc2)cs1,-,-,-,-,-,-
Cn1cc(CN2CCC(C(=O)N3CCCCC3)CC2)c(-c2ccccc2F)n1,-,-,-,-,-,-
